# Source: PubChem (several laboratories)
# ABHD5-PLIN5 inh: inhibitors of human ABHD5-perilipin-5 interaction; Split G. princeps luciferase complementation, luminescence, 4 h; inhibition, % at 4 µM; hit rate 0.78% among 360,000;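 active means inhibition above the mean inhibition across every tested compound plus 3 SD, cut at about 22% in these data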;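 further: 0% = DMSO only wells and the 100% control is not disclosed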
# Target sequence (Q00G26 whole entry, looked up): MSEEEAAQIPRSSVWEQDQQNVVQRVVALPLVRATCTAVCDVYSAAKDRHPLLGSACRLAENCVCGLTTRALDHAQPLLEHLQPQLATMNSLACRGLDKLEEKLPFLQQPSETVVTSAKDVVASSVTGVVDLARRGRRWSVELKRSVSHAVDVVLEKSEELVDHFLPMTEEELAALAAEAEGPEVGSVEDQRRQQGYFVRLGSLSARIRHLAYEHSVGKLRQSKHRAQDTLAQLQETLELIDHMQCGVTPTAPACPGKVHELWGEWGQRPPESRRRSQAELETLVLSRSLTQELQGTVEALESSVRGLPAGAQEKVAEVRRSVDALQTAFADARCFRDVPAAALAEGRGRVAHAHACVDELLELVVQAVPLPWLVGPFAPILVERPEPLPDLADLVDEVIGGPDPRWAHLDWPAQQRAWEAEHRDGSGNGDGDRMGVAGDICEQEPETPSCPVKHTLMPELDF
# Target sequence (Q8WTS1 whole entry, looked up): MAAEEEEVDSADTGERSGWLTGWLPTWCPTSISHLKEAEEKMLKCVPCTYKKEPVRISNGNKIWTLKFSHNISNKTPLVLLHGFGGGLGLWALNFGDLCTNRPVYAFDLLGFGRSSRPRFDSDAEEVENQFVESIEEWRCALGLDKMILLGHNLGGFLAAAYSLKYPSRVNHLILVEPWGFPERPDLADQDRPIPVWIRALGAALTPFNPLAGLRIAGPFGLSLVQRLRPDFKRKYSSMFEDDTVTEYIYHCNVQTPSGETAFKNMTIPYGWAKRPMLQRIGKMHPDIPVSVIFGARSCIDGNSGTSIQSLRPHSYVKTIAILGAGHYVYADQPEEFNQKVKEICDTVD
# Exocytosis inh: blocks lytic granule exocytosis | TALL-104 LAMP-1 surface exposure, flow cytometry; cells stimulated with thapsigargin and PMA | inhibition, % at 10 µM | hit rate 0.66% among 360,000 | AID 651702;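 active means inhibition above about 55%, limit read from the data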
# PfGluPho inh: PfG6PD (Plasmodium falciparum) enzyme inhibition; inhibition, % at 20 µM; hit rate 0.78% among 350,000; PfGluPho enzyme, NADPH resazurin-diaphorase fluorescence; AID 504690;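 active means inhibition reaching at least a set limit at 20 µM in the primary screen, cut at about 59% in these data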;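 further: 0% = DMSO wells with substrate and 100% = DMSO wells lacking glucose-6-phosphate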
# HKDC1 inhibitor: blocks human hexokinase HKDC1 activity. recombinant HKDC1, G6PDH/diaphorase resazurin coupled fluorescence. inhibition, % at 20 µM. hit rate 0.16% among 340,000. Q2TB90;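 active means inhibition above about 35% when tested at 20 µM, limit read from the data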;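 further: plate controls were DMSO wells with enzyme for no effect and DMSO wells lacking enzyme for full effect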
#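 Test system: recombinant HKDC1 (HK5) hexokinase enzyme, produced in-house; Amount: enzyme 5 µg/mL final; Buffer or medium: Tris pH 8.0 buffer with MgCl2, Tween-20, BSA, BME; Reagent: glucose and ATP substrates; Doses: 20 µM test compound, 1% DMSO; Incubation: 90 min reaction incubation at room temperature, dark; Detection: resorufin fluorescence at 613 nm.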
# Exocytosis CP01: lytic granule exocytosis inhibition | shares compounds with Exocytosis inh | TALL-104 cells, LAMP-1 externalization, flow cytometry; stimulated with PMA plus thapsigargin | inhibition, % at 10 µM | hit rate 11% among 1,500 | AID 651954; in the data active means inhibition above about 60%;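 further: 0% = stimulated vehicle wells and 100% = unstimulated wells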
# An asterisk follows results filed as active; nt = no result shown. Hits are enriched below; roughly 2.2% of the tested compounds scored in any of these assays.
SMILES,ABHD5-PLIN5 inh,Exocytosis inh,PfGluPho inh,HKDC1 inhibitor,Exocytosis CP01
Cc1ccc(NC(=O)CSc2nnc3ccccn23)cc1S(=O)(=O)N1CCOCC1,-2.3,81.2*,8.5,-12.0,-4.2
Cc1nn(CC(=O)NCCCN2CCC(Cc3ccccc3)CC2)c(=O)c2cc(-c3ccccc3)nn12,0.0,87.3*,-4.6,-2.6,3.1
Cc1cc2nc(-c3ccco3)c(Cc3ccccc3C(F)(F)F)n2c(C)c1Br,39.8*,84.8*,nt,nt,-11.5
CCCCN(CCCNC(=O)CN1C(=O)COc2ccc(S(=O)(=O)N3CCC(C)CC3)cc21)Cc1ccccc1,9.9,60.2*,1.4,-0.8,-3.5
Cc1ccc(C)c(NC(=O)C[n+]2ccccc2)c1,9.0,-0.9,-10.1,-0.3,nt
CSc1ccccc1NC(=O)CN(C)C(=O)CCc1c[nH]c2ccccc12,-7.5,62.5*,-49.3,1.3,-14.8
N=c1oc2ccc3ccccc3c2cc1C(N)=S,-4.2,-4.9,-4.0,10.5,nt
COc1cccc(-c2cc(CC3(O)CCN(CCCc4ccccc4)CC3)on2)c1,-0.5,62.8*,-6.6,-5.9,-10.9
COc1ccc(Br)c(Cn2c(C)c(C(=O)NCc3ccc(F)cc3)sc2=O)c1,-8.6,-0.9,nt,nt,nt
O=C(Nc1ccc(-c2cn3ccccc3n2)cc1)c1cccs1,-0.9,71.9*,17.6,0.7,48.2
O=C(NCCCN1CCCC1=O)C1CCN(S(=O)(=O)c2cc(C(F)(F)F)ccc2Cl)CC1,1.3,89.8*,1.1,-1.8,-11.3
N#Cc1c(NC(=O)c2ccc(Br)o2)n(-c2ccccc2)c2nc3ccccc3nc12,-11.7,72.3*,-12.8,25.4,96.5*
CCc1ccccc1NC(=O)C1CCN(S(C)(=O)=O)CC1,1.4,5.0,-3.1,-1.6,nt
CCN(CC)CCOC(=O)c1ccc(N/C=C(/C#N)c2nc(-c3ccc(OC)cc3)cs2)cc1,11.2,63.5*,11.3,-1.0,66.4*
COc1ccc(CNCc2ccc3ccccc3c2)c(OC)c1,6.5,21.2,2.2,-2.0,nt
CC1CCC(NC(=O)CN2C(=O)NC(C)(C)C2=O)CC1 (stereo not given),-1.8,-4.1,2.4,-7.4,nt
CC1(C(=O)NS(=O)(=O)c2ccc(Cl)cc2)CCN1C(=O)Cc1ccsc1 (stereo not given),2.9,78.3*,nt,nt,-13.8
COc1ccccc1NC(=O)CNC(c1ccccc1)c1ccccc1,-4.3,76.6*,-5.3,1.3,-12.1
Cc1oc(-c2ccc(Cl)cc2)nc1CS(=O)CC(=O)NCCN1CCCC1 (stereo not given),0.6,56.5*,13.9,-4.1,-11.4
CCCOc1ccc(/C=N/Nc2ccccc2[N+](=O)[O-])c(O)c1,1.9,4.3,5.0,-4.2,nt
Cc1ccc(NC(=O)CC2SC3=NCCCN3C2=O)c(C)c1 (stereo not given),-7.3,67.1*,0.5,-7.8,-11.9
Cc1cc(SCC(=O)c2ccc(O)c(O)c2)n2nc(C)c(-c3ccccc3)c2n1,4.1,-0.1,-26.5,-2.3,nt
CN(C)C(CNC(=O)CCCN1C(=O)c2cccc3cccc(c23)C1=O)c1ccccc1 (stereo not given),1.6,20.0,12.4,0.7,nt
CN1CCN(c2ccc(Nc3ccnc4cc(Cl)ccc34)cc2)CC1,-8.3,66.9*,24.6,3.5,-11.3
CC(=O)Oc1cccc(NC(=O)c2cccc(C(=O)Nc3cccc(OC(C)=O)c3)c2)c1,-3.0,63.8*,13.2,-6.8,-3.8
SMILES,ABHD5-PLIN5 inh,Exocytosis inh,PfGluPho inh,HKDC1 inhibitor,Exocytosis CP01
Cc1csc2sc(-c3ccnc(SCC(=O)NCc4ccccc4)n3)c(C)c12,3.8,66.1*,9.0,-3.3,-11.3
O=C(NCCCN1CCCC1)c1ccc2c(c1)N(Cc1ccc(F)cc1)C(=O)c1ccccc1S2=O (stereo not given),4.8,-2.8,1.6,-4.7,nt
CC(C)(C)C(=O)NC1CC2CCCC(C1)N2C(=O)Nc1ccccc1Cl (stereo not given),-0.6,6.2,0.1,0.5,nt
Nc1cccc2c1C(=O)N(CC(=O)NC13CC4CC(CC(C4)C1)C3)C2=O,-1.4,-6.0,11.6,-8.4,nt
Cc1ccc(N/C(N)=N/c2nc(C)cc(C)n2)cc1,-7.6,-0.9,4.3,-14.6,nt
C1=CCN(Cc2ccccc2)C1,-1.6,-1.3,10.2,-7.5,nt
CC(=O)Nc1ccc(S(=O)(=O)N[C@@H](C)C(=O)OCc2cc([N+](=O)[O-])cc3c2OCOC3)cc1,0.8,-2.0,-15.9,-4.5,nt
O=C(O)CCCNC(=O)CCCn1nnc2ccccc2c1=O,-0.2,-1.9,-5.9,-3.3,nt
COc1ccc(S(=O)(=O)N2CCN(C(=O)CCSc3ccccc3)CC2)cc1,-6.8,102.1*,-2.4,0.2,-4.2
Cc1cc(OCCCC(=O)Nc2cccc(-n3cnnn3)c2)ccc1Cl,-0.6,66.3*,12.8,-2.6,-11.6
Cc1cc(C)cc(NC(=O)CN(C)CC(=O)N(CC(C)C)c2c(N)n(CC(C)C)c(=O)[nH]c2=O)c1,-0.1,-3.5,6.1,-3.1,nt
Oc1cc(Br)ccc1C=Nc1ccc(N2CCCCC2)cc1,-11.1,64.8*,34.3,-0.2,-3.4
CCCCc1cc(=O)oc2cc(O)ccc12,2.5,-0.9,-10.9,-5.3,nt
CC(=O)c1ccc(N2CCN(C(=O)CCC(=O)Nc3ccc4nc(N5CCN(C)CC5)cc(C)c4c3)CC2)cc1,2.0,4.6,10.9,0.7,nt
O=C(O)c1ccc(Cl)c(S(=O)(=O)N(Cc2ccccc2)c2ccccc2)c1,6.5,62.6*,-3.7,3.7,-13.3
Cc1ccc(-n2c(CCc3ccccc3)nnc2SCC(=O)NCc2ccccc2)cc1C,-0.5,68.1*,-11.5,1.8,12.7
CCOC(=O)c1c2c(n(Cc3ccccc3)c1C)C(=O)C(=O)c1ccccc1-2,-33.8,99.1*,47.2,25.3,49.8
CCOCCCn1c(SCc2ccccc2)nnc1-c1ccncc1,0.6,-1.8,8.4,-6.6,nt
Cn1c(=O)c2ncn(CC(=O)Nc3nc(-c4ccc(Cl)cc4)cs3)c2n(C)c1=O,-2.5,-3.6,-19.8,-6.8,nt
NS(=O)(=O)c1ccc(CCNCc2ccccc2OCc2ccc(Cl)cc2)cc1,10.6,56.6*,-0.1,0.7,-11.3
CC(=O)OCC1OC(n2c(-c3ccc(Cl)cc3)ccc(C#N)c2=S)C(OC(C)=O)C(OC(C)=O)C1OC(C)=O (stereo not given),-11.3,16.9,17.1,-3.4,nt
CCOC(=O)c1nc(Nc2cc(C)cc(C)c2)c2ccccc2n1,-4.5,0.0,23.1,-9.2,nt
COc1ccccc1Cc1c(-c2ccco2)nc2ccc(Cl)cn12,27.4*,81.9*,nt,nt,4.0
CCCCN(C)Cc1c(C)[nH]c2ccccc2c1=O,-2.5,71.3*,-3.3,-9.5,-3.2
CCCCn1nnnc1C(c1cccc2ccccc12)N1CCN(C/C=C/c2ccccc2)CC1 (stereo not given),8.9,57.5*,nt,nt,28.1
CC(=O)Nc1c(C(=O)Nc2ccc3c(c2)OCO3)oc2ccccc12,4.7,-0.9,17.2,-1.9,nt
CCOC(=O)c1nnc(-c2ccccc2)nc1Sc1c(Cl)cccc1Cl,6.8,95.8*,23.4,22.3,56.7
CCOC(=O)c1nnc(-c2ccc(C)cc2)nc1Oc1ccccc1Cl,2.6,67.3*,5.1,6.0,8.1
CC(C(=O)NCC(=O)Nc1ccc(F)c(F)c1F)N1CCN(Cc2ccc(C#N)cc2)CC1 (stereo not given),5.0,8.9,7.7,8.6,nt
